# Screening data (PubChem BioAssay)
# Shown are actives, neighbours in structure and some others; about 2.2% of the full set was active somewhere.
# PDI inh: inhibitors of human PDI, primary screen, biochemical, turbidity, single point, plate reader. 0.052% of 350,000 active. inhibition, % at 10 µM. PDI insulin aggregation turbidity, A650, 90 min. Protein disulfide-isomerase (Homo sapiens), P07237;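 active = mean inhibition across replicates of 30% or more, whatever share of single replicates reach that level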
# FN deposit inh: inhibitors of fibronectin matrix deposition, primary screen, AH1F cells, Alexa488-fibronectin fluorescence, plate reader; AH1F fibroblasts, overnight; inhibition, % at 12.6 µM; 0.086% of 350,000 active;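 active = mean inhibition across replicates of 30% or more, regardless of how many single replicates reach that level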;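 note: positive control wells lacked labelled fibronectin entirely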
#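 Material: AH1F fibroblasts assembling fluorescent fibronectin matrix; amount: 10000 AH1F cells/well; medium: DMEM, 2% serum; reagent: Alexa488-fibronectin, 24 nM final in well; dosing: single compound dose, delivered by pin transfer; incubation: 1 h adhesion, overnight exposure; detection: fluorescence after three HBSS washes, excitation 485 nm, emission 525 nm; measure: fibronectin deposition inhibition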
# HIV Env fusion: inhibitors of HIV-1 Env-driven cell-cell fusion, primary screen, HeLa-JRFL effector, CEM21 target cells, luciferase; inhibition, % at 12.3 µM; 1.1% of 360,000 active;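 active = mean replicate inhibition score of at least 50 and every replicate individually at or above 50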;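 note: 0% = plate neutral controls and 100% = maraviroc near 300 nM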
# PvdQ inh: P. aeruginosa PvdQ acylase inhibitors, primary screen, biochemical, fluorescence, plate reader and imaging, single point; purified PvdQ acylase; PvdQ acylase [Pseudomonas aeruginosa LESB58]; AID 488965, 2010; 0.063% of 340,000 active; inhibition, % at 10 µM; in the data active = inhibition above about 30%, passing the limit was not always enough;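 note: 0% = vehicle neutral wells and 100% = reference inhibitor wells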
# ERp5 block: inhibitors of ERp5-driven insulin aggregation, primary screen, biochemical, turbidity, absorbance 650 nm, single point. inhibition, % at 9.99 µM. 90 min. 0.05% of 350,000 active;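 active = mean replicate inhibition above about 25%, with every replicate also reaching it, limit read from the data, passing the limit was not always enough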
# Target sequence (Q15084 whole entry, looked up): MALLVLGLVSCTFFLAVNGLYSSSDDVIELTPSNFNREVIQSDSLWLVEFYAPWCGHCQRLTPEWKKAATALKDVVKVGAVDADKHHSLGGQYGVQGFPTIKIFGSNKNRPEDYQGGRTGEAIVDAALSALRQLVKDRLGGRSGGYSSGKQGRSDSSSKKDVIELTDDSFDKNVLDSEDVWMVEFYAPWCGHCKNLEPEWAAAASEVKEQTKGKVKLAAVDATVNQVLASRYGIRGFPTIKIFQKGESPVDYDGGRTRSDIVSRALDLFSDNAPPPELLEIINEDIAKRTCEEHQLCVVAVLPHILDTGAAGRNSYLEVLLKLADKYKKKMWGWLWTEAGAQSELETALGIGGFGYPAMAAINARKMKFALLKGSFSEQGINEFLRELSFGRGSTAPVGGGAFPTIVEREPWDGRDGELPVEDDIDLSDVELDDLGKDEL
# Ecoli rRNA inh: reduced GFP signal of wild-type E. coli, primary screen, bacterial rRNA inhibitor project, GFP/RFP fluorescence, OD600, single point; 1.6% of 350,000 active; E. coli WT GFP vs humanized-ribosome RFP mutants, 24 h; active compounds read low; DMSO median 0, no signal -100; GFP signal change (wild-type ribosome), % (no concentration beside the values); AID 720706, 2013;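 active = significant combined selectivity score with lowered wild-type GFP, culture density cut under 30%, mutant RFP and density less affected; inactive = any of these conditions unmet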
# * marks the source's active call; other numbers are inactive results; nt = no result given; ! = a repeat was not active; [ ] = remark or other dose.
SMILES,PDI inh,FN deposit inh,HIV Env fusion,PvdQ inh,ERp5 block,Ecoli rRNA inh
O=C(C[C@H]1C[C@H]2c3cc(NC(=O)NC4CCCC4)ccc3O[C@H]2[C@@H](CO)O1)NCc1ccccn1,nt,0,nt,nt,0,0
C[C@H](O)C#Cc1ccc2c(c1)O[C@H](CN(C)C(=O)CC1CC1)[C@H](C)CN([C@H](C)CO)S2(=O)=O,nt,-5,-7[16.7 µM],nt,-4,0
O=C(N/N=C/c1cccs1)c1cccc(NC(=O)c2ccc(Cl)cc2)c1,nt,35*,-6,nt,1,3
C[C@H](CO)N1C[C@H](C)[C@H](CN(C)S(=O)(=O)c2ccccc2)Oc2ccc(NC(=O)NC3CCCCC3)cc2CC1=O,8,-12,87*,14,-2,-2
C[C@@H]1CN([C@H](C)CO)C(=O)Cc2cc(NC(=O)NC3CCCCC3)ccc2O[C@@H]1CN(C)Cc1ccc(C(F)(F)F)cc1,nt,8,5[16.7 µM],nt,-4,0
COc1ccc(/C=N\NC(=O)c2ccc(-c3ccccc3)cc2)cc1COC(C)=O,-3,3,15,-10,-12,-25*
O=C(NC(=S)N1CCCCC1)c1csc([N+](=O)[O-])c1,-10,-6,-28,-10,-2,-23*
C[C@H]1CN([C@@H](C)CO)C(=O)Cc2cc(NC(=O)Nc3ccc(F)cc3)ccc2O[C@@H]1CN(C)Cc1ccc2c(c1)OCO2,nt,-5,nt,nt,4,-32
CCN1CCN(S(=O)(=O)c2cc(OCC(=O)NC3CCCCC3)c(C)cc2Cl)CC1,7,-4,-25,12,nt,nt
O=C(C[C@H]1C[C@H]2c3cc(NC(=O)NC4CCCC4)ccc3O[C@H]2[C@@H](CO)O1)NC1CCCCC1,nt,-4,84*[16.7 µM],nt,1,1
O=C(Nc1cccc(Cl)c1)N1N=CCC1c1ccccc1 (configuration not stated),-3,2,2,nt,7,-27*
CCN1[C@@H]2Cn3c(ccc(C4=CCCCC4)c3=O)[C@H]1[C@@H](C(=O)NCC(F)(F)F)[C@@H]2CO,nt,nt,nt,nt,nt,5
Cc1cccc(-n2c(-c3ccc(Br)o3)n[nH]c2=S)c1,0,3,-3,3,1,-20*
CCCc1cn(CC[C@H]2CC[C@H](NC(=O)C3CC3)[C@@H](CO)O2)nn1,nt,6,16[16.7 µM],nt,0,1
Cc1ccc(Oc2nc3c(c(=O)n(Cc4ccccc4F)c(=O)n3C)n2C)cc1,3,nt,56*,-2,-3,2
CC(NCC(=O)Nc1cc(S(=O)(=O)N2CCCCCC2)ccc1Cl)c1ccccc1 (configuration not stated),2,12,31,-10,2,-23*
COc1ccc2nc(N3C(=O)C(O)=C(C(=O)c4ccco4)C3c3ccccc3OC)sc2c1 (configuration not stated),-1,1,12,-1,nt,-32*
O=C(CCN1CCN(Cc2ccccc2)CC1)Nc1ccc(OCc2ccccc2)cc1,1,-5,59*,1,nt,nt
CN1CCC(N(C)C(=O)c2ccc(Cl)c(S(=O)(=O)N3CCCCC3)c2)CC1,-4,3,1,-10,1,7
CCOc1ccc(NC(=O)CCCN2C(=S)NC(C)(C)CC2C)cc1 (configuration not stated),10,3,-11,1,nt,nt
O=[N+]([O-])c1cc2c(c(CSc3nnc4ccccn34)c1)OCOC2,-1,nt,nt,-8,nt,nt
CC1(C)C2CCC(C2)C1(C)N=C1OC(CCl)CS1 (configuration not stated),0,-11,29,-6,1,-22*
COc1cccc(S(=O)(=O)N2CC[C@@H]3[C@@H](CO)Nc4ccc(C#Cc5cccnc5)cc4[C@@H]32)c1,nt,-10,nt,nt,-5,-11
CNC(=O)C[C@H]1CC[C@@H]2[C@H](COC[C@H](O)CN2S(=O)(=O)c2ccc(Oc3ccccc3)cc2)O1,nt,4,nt,nt,3,2
ClCC1CSC(=NC23CC4CC(CC(C4)C2)C3)O1 (configuration not stated),2,-6,6,8,12,-15
SMILES,PDI inh,FN deposit inh,HIV Env fusion,PvdQ inh,ERp5 block,Ecoli rRNA inh
CN1[C@@H]2Cn3c(ccc(/C=C/c4ccccc4)c3=O)[C@H]1[C@@H](C(=O)NC1CCCC1)[C@@H]2CO,nt,2,-11[16.7 µM],nt,-4,-1
Oc1ccccc1C=Nc1cccc2ccccc12,-7,2,27,-15,0,2
CC(=O)c1ccc(-n2ccnc2)cc1,3,3,4,-10,2,4
Cc1noc(C)c1S(=O)(=O)Nc1ccc2c(c1)C(=O)N([C@@H](C)CO)C[C@H](C)[C@@H](CN(C)C(=O)Nc1ccc(C(F)(F)F)cc1)OCCCC[C@H](C)O2,nt,nt,57*[16.7 µM],nt,7,-1
CC(C)CC#Cc1ccc2c(c1)O[C@@H](CN(C)C(=O)Nc1ccccc1)[C@@H](C)CN([C@@H](C)CO)S2(=O)=O,nt,-4,24[16.7 µM],nt,-2,-3
C[C@H]1CN([C@@H](C)CO)C(=O)c2cc(C#CCN(C)C)cnc2O[C@H]1CN(C)C,nt,-6,-7[16.7 µM],nt,-10,6
O=C(NCc1nnc(SCc2ccccc2)n1-c1ccccc1)C12CC3CC(CC(C3)C1)C2,-6,4,37,-12,8,-31*
Cc1cccc(C)c1NC(=O)CCCSc1nnc(-c2ccc(Cl)cc2)n1-c1ccccc1,-5,2,79*,-4,-15,nt
O=C(C[C@@H]1CC[C@@H]2[C@H](COC[C@H](O)CN2Cc2ccc(Cl)cc2)O1)NCCc1ccccc1,nt,-11,48[16.7 µM],nt,-2,-5
COc1ccc(C2=Nc3ccccc3NC(=O)C2N(Cc2ccccc2)C(=O)C2=NNC(=O)CC2)cc1 (configuration not stated),nt,0,-8,nt,0,-23*
CC(C)C[C@@]12C(=O)N(c3cccc(Cl)c3)C(=O)N1[C@H](c1ccc(Cl)cc1)[C@@H]1C(=O)N(C3CCCCC3)C(=O)[C@@H]12,-1,4,67*,-7,-2,3
CO[C@@H]1CN(C)C(=O)c2ccc(NC(=O)C3CC3)cc2OC[C@H](C)N(CC2CCOCC2)C[C@H]1C,nt,12,-32[16.7 µM],nt,0,-3
COc1cccc(/C=N/NC(=O)c2ccc(N3CCCC3=O)cc2)c1,-22,7,-97,3,5,-19*
O=C(N/N=C/c1ccccn1)c1cccs1,6,-2,-1,6,-2,-24*
COCC(=O)Nc1ccc2c(c1)OC[C@@H](C)N(Cc1ccccc1F)C[C@H](C)[C@@H](OC)CN(C)C2=O,nt,-16,nt,nt,nt,-6
